From paper PMC6697428 (SLAS discovery : advancing life sciences R & D, 2018)
Where two headings read alike, the source gives them in different places.

Columns and labels:
ISRE-bla THP-1 cells = assay: ISRE-bla THP-1 FRET reporter assay for prolonged IFN-α induced ISRE activation; type: cell-based, human
[1] = system: murine bone marrow derived dendritic cells; type: cell-based, mouse; settings: 5 μM compound in presence of IFN-α, compared to IFN-α alone
ISG15 in THP-1 cells = assay: Immunoblot of IFN-α induced ISG15 protein expression; type: cell-based, human; settings: 24 h
human THP-1 cells = assay: q-PCR of ISG15 and ISG56 gene expression in THP-1 cells; type: cell-based; settings: 1 μM compound, 1000 U/mL IFN-α, 8 h, compared to vehicle
THP-1 cells = assay: MTT cell viability assay; type: cell-based, human; settings: for relative viability (MTT): 5 μM compound, overnight, relative to vehicle control (0.5% DMSO)
Procedure, shortened: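 THP-1 cells in 96-well plates were exposed to test compound at 5 μM for 18 h. MTT (0.5 mg/ml in assay media) was then added for 4–6 h. Cells were lysed overnight in 15% w/v SDS with 0.12% v/v 12N HCl. Absorbance was read at 570 nm against a 650 nm reference and expressed relative to vehicle (0.5% DMSO) wells.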

[2] = system: STAT1 phosphorylation in THP-1 cells; assay: Immunoblot of STAT1 phosphorylation after IFN-α; type: cell-based, human; settings: 1 μM compound pre-treatment 12 h, then IFN-α

Row | SMILES | FRET ratio in the absence of exogenous interferon (ISRE-bla THP-1 cells; no IFN-α, even at higher concentrations of the compounds) | EC50 (ISRE-bla THP-1 cells; read-out: relative EC50 (ISRE activity), with 100 U/mL IFN, 16 h) | mRNA expression of Isg56, Isg15, Ifi2712a, Irf7, Ifi16 [1] | mRNA expression of Isg56, Isg15, Ifi2712a, Irf7, Ifi16 ([1]; listed as KX2–391) | levels of IFN-α induced ISG15 protein (ISG15 in THP-1 cells; 1 μM compound with IFN-α) | amounts of ISG15 protein without IFN-α (ISG15 in THP-1 cells; compound alone) | increase in gene expression for both ISG15 and ISG56 (human THP-1 cells) | relative viability (MTT) (THP-1 cells) | % relative viability, dose response cytotoxicity (THP-1 cells; absence of IFN-α, dose response starting with 50 μM) | level of p-STAT1 after 30 minutes ([2]; 30 minutes) | level of p-STAT1 at 6 h post stimulation ([2]; 6 h) | relative viability (MTT) (THP-1 cells; 5 µM) | relative viability (MTT) (THP-1 cells; listed as Belinostat, 5 µM)
1 | O=C(Cc1ccc(-c2ccc(OCCN3CCOCC3)cc2)cn1)NCc1ccccc1 [Compound 24, KX2–391] | no increase | 1640 nM | significantly increased | increased | increased | did not increase | ~2 fold | without significant toxicity | > 75% | elevated | minimal residual effect | – | –
2 | O=C(/C=C/c1cccc(S(=O)(=O)Nc2ccccc2)c1)NO [Compound 26, belinostat] | – | – | – | – | – | – | – | – | – | – | – | toxic | relatively toxic
